# Assay results: ChEMBL document CHEMBL1138851, “Synthesis, antifungal activity, and structure-activity relationships of coruscanone A analogues” (J Med Chem, 2006)
# What was measured:
# LLC-PK1 = assay: Cytotoxicity against LLC-PK1 cells by neutral red method; assay type: cell-based; conditions: Sus scrofa
# In short: (§1)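 Neutral red assay on ATCC-sourced Vero (African green monkey kidney […]) and LLC-PK1 (pig kidney epithelial) cells. Top test concentration 10 μg/mL. Values are means of three independent experiments.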
# Candida albicans [1] = assay: Antifungal activity against fluconazole-susceptible Candida albicans; assay type: functional, organism-based
# In short: (§2)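 Broth microdilution; samples serially diluted in 20% DMSO/saline, duplicate wells. Incubated 37 °C, 18–24 h; OD630 read before and after incubation. IC50 from percent growth vs concentration; MIC as lowest concentration with no detectable growth; MFC as no growth on agar after plating 5 μl from clear wells.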
# Vero = assay: Cytotoxicity against Vero cells by neutral red method; assay type: cell-based; conditions: Chlorocebus sabaeus; in short: as §1
# Candida albicans [2] = assay: Antifungal activity against Candida albicans ATCC 90028; assay type: functional, organism-based
# In short: as §2, with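 “duplicate wells. Inoculum 1.0 × 10⁴ CFU/ml in RPMI 1640/2% dextrose/0.03% glutamine/MOPS, pH 6.0. Incubated 37” for “duplicate wells. Incubated 37”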
# Cryptococcus neoformans = assay: Antifungal activity against Cryptococcus neoformans ATCC 90113; assay type: functional, organism-based
# In short: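 Serial dilutions in 20% DMSO/saline, tested in duplicate. Inoculum 1.0 × 10⁵ CFU/ml in Sabouraud dextrose broth. Incubated 30 °C, 72 h; OD630 read before and after incubation. IC50 from percent growth vs concentration; MIC as lowest concentration with no detectable growth; MFC as no growth on agar after plating 5 μl from clear wells.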
# Candida albicans [3] = assay: Antifungal activity against fluconazole-resistant Candida albicans; assay type: functional, organism-based
# In short: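 Broth microdilution (NCCLS-based) against patient isolate #17 (last isolate during fluconazole therapy, azole-resistant); samples serially diluted in 20% DMSO/saline, tested in duplicate. Inoculum 1.0 × 10⁴ CFU/ml in RPMI 1640/2% dextrose/0.03% glutamine/MOPS pH 6.0; 37 °C, 18–24 h; OD630 read before and after. IC50 from % growth versus concentration; MIC = no detectable growth; MFC by subculture onto agar. Means of three independent experiments.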
# Aspergillus fumigatus = assay: Antifungal activity against Aspergillus fumigatus ATCC 90906; assay type: functional, organism-based
Structure (SMILES),IC50 (LLC-PK1),IC50 (Candida albicans [1]),MFC (Candida albicans [1]),MIC (Candida albicans [1]),IC50 (Vero),IC50 (Candida albicans [2]),MFC (Candida albicans [2]),MIC (Candida albicans [2]),IC50 (Cryptococcus neoformans),MFC (Cryptococcus neoformans),MIC (Cryptococcus neoformans),IC50 (Candida albicans [3]),IC50 (Aspergillus fumigatus),MFC (Aspergillus fumigatus),MIC (Aspergillus fumigatus),MFC (Candida albicans [3]),MIC (Candida albicans [3])
COC(/C=C/c1ccccc1)=C1\C(=O)C=C(c2ccccc2)C1=O,5.1 µg/mL,20 µg/mL,> 20 µg/mL,> 20 µg/mL,> 10 µg/mL,> 20 µg/mL,> 20 µg/mL,> 20 µg/mL,> 20 µg/mL,> 20 µg/mL,> 20 µg/mL,18 µg/mL,> 20 µg/mL,> 20 µg/mL,> 20 µg/mL,–,–
CO/C(C)=C1\C(=O)C=C(C)C1=O,–,–,–,–,–,> 20 µg/mL,–,–,> 20 µg/mL,–,–,–,> 20 µg/mL,–,–,–,–
CC1=C(C)C(=O)C(=C(/C=C/c2ccccc2)OC(=O)/C=C/c2ccccc2)C1=O,–,–,–,–,–,> 20 µg/mL,–,–,> 20 µg/mL,–,–,–,> 20 µg/mL,–,–,–,–
CC1=CC(=O)/C(=C(O)/C=C/c2ccccc2)C1=O,–,–,–,–,–,> 20 µg/mL,–,–,> 20 µg/mL,–,–,–,> 20 µg/mL,–,–,–,–
CC1=CC(=O)/C(=C(O)/C=C/c2cccs2)C1=O,–,–,–,–,–,> 20 µg/mL,–,–,> 20 µg/mL,–,–,–,> 20 µg/mL,–,–,–,–
CC(=O)OC(/C=C/c1ccccc1)=C1C(=O)C(C)=C(C)C1=O,–,–,–,–,–,> 20 µg/mL,–,–,> 20 µg/mL,–,–,–,> 20 µg/mL,–,–,–,–
COC(/C=C/c1ccco1)=C1\C(=O)C=C(C)C1=O,3.3 µg/mL,0.93 µg/mL,2.5 µg/mL,2.5 µg/mL,3.3 µg/mL,1.4 µg/mL,4.17 µg/mL,4.17 µg/mL,3.4 µg/mL,13 µg/mL,10 µg/mL,2.4 µg/mL,8.98 µg/mL,20 µg/mL,20 µg/mL,6.67 µg/mL,4.17 µg/mL
COC(/C=C/c1ccc(O)cc1)=C1\C(=O)C=C(C)C1=O,3.4 µg/mL,1.86 µg/mL,13 µg/mL,5 µg/mL,3.7 µg/mL,3.3 µg/mL,10 µg/mL,10 µg/mL,6.95 µg/mL,> 20 µg/mL,> 20 µg/mL,5.35 µg/mL,> 20 µg/mL,> 20 µg/mL,> 20 µg/mL,20 µg/mL,20 µg/mL
O=C1C=C(c2ccccc2)C(=O)/C1=C(O)\C=C\c1ccccc1,–,–,–,–,–,> 20 µg/mL,–,–,> 20 µg/mL,–,–,–,> 20 µg/mL,–,–,–,–
CCOC(/C=C/c1ccccc1)=C1\C(=O)C=C(C)C1=O,4 µg/mL,2.49 µg/mL,17 µg/mL,12 µg/mL,4.8 µg/mL,5.02 µg/mL,20 µg/mL,20 µg/mL,5.02 µg/mL,20 µg/mL,20 µg/mL,4.51 µg/mL,> 20 µg/mL,> 20 µg/mL,> 20 µg/mL,20 µg/mL,13 µg/mL
CCOC(/C=C/c1ccccc1)=C1C(=O)C(C)=C(C)C1=O,–,–,–,–,–,> 20 µg/mL,–,–,> 20 µg/mL,–,–,–,> 20 µg/mL,–,–,–,–
COC(/C=C/c1cccs1)=C1\C(=O)C=C(C)C1=O,2.8 µg/mL,0.74 µg/mL,2.5 µg/mL,2.5 µg/mL,3 µg/mL,1.21 µg/mL,3.33 µg/mL,3.33 µg/mL,2.49 µg/mL,12 µg/mL,12 µg/mL,1.39 µg/mL,9.81 µg/mL,> 20 µg/mL,20 µg/mL,4.17 µg/mL,4.17 µg/mL
COC(/C=C/c1ccccc1)=C1C(=O)C(C)=C(C)C1=O,–,–,–,–,–,> 20 µg/mL,–,–,> 20 µg/mL,–,–,–,> 20 µg/mL,–,–,–,–
COC(/C=C/c1ccc(Cl)cc1)=C1\C(=O)C=C(C)C1=O,3.1 µg/mL,0.64 µg/mL,2.92 µg/mL,2.08 µg/mL,5.5 µg/mL,1.39 µg/mL,4.17 µg/mL,4.17 µg/mL,2.23 µg/mL,12 µg/mL,12 µg/mL,0.86 µg/mL,20 µg/mL,> 20 µg/mL,> 20 µg/mL,2.92 µg/mL,2.92 µg/mL
CC1=CC(=O)/C(=C(O)/C=C/c2ccco2)C1=O,–,–,–,–,–,> 20 µg/mL,–,–,> 20 µg/mL,–,–,–,> 20 µg/mL,–,–,–,–
CC(=O)OC(/C=C/c1ccccc1)=C1\C(=O)C=C(C)C1=O,4.9 µg/mL,3.79 µg/mL,> 20 µg/mL,> 20 µg/mL,5.5 µg/mL,8.56 µg/mL,> 20 µg/mL,> 20 µg/mL,20 µg/mL,> 20 µg/mL,> 20 µg/mL,5.84 µg/mL,> 20 µg/mL,> 20 µg/mL,> 20 µg/mL,–,–
CO/C(=C1\C(=O)C=C(C)C1=O)c1ccccc1,> 10 µg/mL,7.88 µg/mL,> 20 µg/mL,> 20 µg/mL,> 10 µg/mL,10.6 µg/mL,> 20 µg/mL,> 20 µg/mL,> 20 µg/mL,> 20 µg/mL,> 20 µg/mL,6.04 µg/mL,> 20 µg/mL,> 20 µg/mL,> 20 µg/mL,–,–
CC1=CC(=O)/C(=C(O)/C=C/c2ccc(Cl)cc2)C1=O,6 µg/mL,10 µg/mL,> 20 µg/mL,> 20 µg/mL,> 10 µg/mL,13 µg/mL,> 20 µg/mL,> 20 µg/mL,> 20 µg/mL,> 20 µg/mL,> 20 µg/mL,13 µg/mL,> 20 µg/mL,> 20 µg/mL,> 20 µg/mL,–,–
CC1=C(C)C(=O)C(=C(O)/C=C/c2ccccc2)C1=O,–,–,–,–,–,> 20 µg/mL,–,–,> 20 µg/mL,–,–,–,> 20 µg/mL,–,–,–,–
CC1=C(C)C(=O)C(=C(/C=C/c2ccccc2)OC(=O)c2ccccc2)C1=O,–,–,–,–,–,> 20 µg/mL,–,–,> 20 µg/mL,–,–,–,> 20 µg/mL,–,–,–,–
CC1=CC(=O)/C(=C(\O)c2ccccc2)C1=O,–,–,–,–,–,> 20 µg/mL,–,–,> 20 µg/mL,–,–,–,> 20 µg/mL,–,–,–,–
COC(/C=C/c1ccc(OC)cc1)=C1\C(=O)C=C(C)C1=O,3.9 µg/mL,1.56 µg/mL,6.67 µg/mL,5 µg/mL,5 µg/mL,3.03 µg/mL,10 µg/mL,10 µg/mL,3.41 µg/mL,17 µg/mL,15 µg/mL,4.29 µg/mL,> 20 µg/mL,> 20 µg/mL,> 20 µg/mL,13 µg/mL,10 µg/mL
C[C@@H]1[C@H](O)[C@@H](C)/C=C/C=C/C=C/C=C/C=C/C=C/C=C/[C@H](O[C@@H]2O[C@H](C)[C@@H](O)[C@H](N)[C@@H]2O)C[C@@H]2O[C@](O)(C[C@@H](O)C[C@@H](O)[C@H](O)CC[C@@H](O)C[C@@H](O)CC(=O)O[C@H]1C)C[C@H](O)[C@H]2C(=O)O [AMPHOTERICIN B],2.4 µg/mL,0.12 µg/mL,–,0.52 µg/mL,7 µg/mL,0.15 µg/mL,1.04 µg/mL,0.63 µg/mL,0.41 µg/mL,1.67 µg/mL,–,0.17 µg/mL,0.73 µg/mL,–,–,0.83 µg/mL,0.63 µg/mL
COC(/C=C/c1ccccc1)=C1\C(=O)C=C(C)C1=O [CORUSCANONE A],3.4 µg/mL,0.47 µg/mL,1.25 µg/mL,1.25 µg/mL,4.9 µg/mL,0.8 µg/mL,2.08 µg/mL,2.08 µg/mL,2.04 µg/mL,8.33 µg/mL,8.33 µg/mL,0.68 µg/mL,19 µg/mL,> 20 µg/mL,> 20 µg/mL,2.08 µg/mL,2.08 µg/mL
COc1cccc2c1C(=O)c1c(O)c3c(c(O)c1C2=O)C[C@@](O)(C(=O)CO)C[C@@H]3O[C@H]1C[C@H](N)[C@H](O)[C@H](C)O1 [DOXORUBICIN],0.65 µg/mL,–,–,–,7.5 µg/mL,–,–,–,–,–,–,–,–,–,–,–,–
OC(Cn1cncn1)(Cn1cncn1)c1ccc(F)cc1F [FLUCONAZOLE],> 10 µg/mL,0.24 µg/mL,> 200 µg/mL,0.45 µg/mL,> 10 µg/mL,0.22 µg/mL,> 200 µg/mL,0.45 µg/mL,5.65 µg/mL,> 200 µg/mL,37 µg/mL,118 µg/mL,> 200 µg/mL,> 200 µg/mL,> 200 µg/mL,> 200 µg/mL,> 200 µg/mL
